Active and inactive are the calls of the source. No cut-off for these calls is given here.
Assays:
Mus musculus [1] = assay: Body weight lowering effect in ICR mouse assessed as cumulative changes in body weight at 1000 nmol/kg, ip administered every other day for 2 weeks; format: functional, organism-based
Mus musculus [2] = assay: Anorectic activity in overnight fasted ICR mouse assessed as reduction in cumulative food intake at 1000 nmol/kg, ip measured up to 8 hrs post dose
Glucagon receptor = Glucagon receptor (Homo sapiens, UniProt P47871); assay: Agonist activity at human GCGR expressed in HEK293 cells assessed as increase in cAMP accumulation after 20 mins by HTRF assay; format: functional, cell-based
Chain of Glucagon receptor (P47871 whole entry): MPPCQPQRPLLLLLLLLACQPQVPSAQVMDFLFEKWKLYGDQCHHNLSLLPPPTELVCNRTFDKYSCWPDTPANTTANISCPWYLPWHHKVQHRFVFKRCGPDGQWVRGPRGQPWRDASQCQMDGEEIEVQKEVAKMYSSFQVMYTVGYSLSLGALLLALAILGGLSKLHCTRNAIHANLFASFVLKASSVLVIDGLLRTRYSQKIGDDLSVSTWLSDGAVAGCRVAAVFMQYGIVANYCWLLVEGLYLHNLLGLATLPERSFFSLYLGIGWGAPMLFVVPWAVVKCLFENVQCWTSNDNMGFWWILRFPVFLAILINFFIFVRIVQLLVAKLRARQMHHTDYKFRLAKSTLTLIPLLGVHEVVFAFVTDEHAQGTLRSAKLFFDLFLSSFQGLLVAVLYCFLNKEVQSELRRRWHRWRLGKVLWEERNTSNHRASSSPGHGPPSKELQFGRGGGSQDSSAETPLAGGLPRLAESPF

Mus musculus [3] = assay: Anorectic activity in overnight fasted ICR mouse assessed as reduction in cumulative food intake at 1000 nmol/kg, ip measured at <2 hrs post dose; format: functional, organism-based
Mus musculus [4] = assay: Antiobesity activity in diet-induced obese C57Bl/6 mouse model assessed as serum leptin level at 3.48 mg/kg, ip administered every other day for 30 days by ELISA (reference value: 1.9 +/- 0.07 ng/ml); format: functional, organism-based
How it was run: (§1)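 Male C57Bl/6 mice were fed high-fat diet (60% kcal fat) for 12 weeks; DIO mice were ~38 g at 20 weeks. Dosing was i.p. (10 mL/kg in 0.9% saline) every other day at 9 am for 30 days, with saline controls and low-fat-diet lean mice for reference. Insulin, leptin and adiponectin were measured at study end. n=6-8 per group, means ± SD.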

Mus musculus [5] = assay: Antiobesity activity in diet-induced obese C57Bl/6 mouse model assessed as serum adiponectin level at 3.48 mg/kg, ip administered every other day for 30 days by ELISA (reference value: 8.9 +/- 0.38 ug/ml); format: functional, organism-based; how it was run: as §1
Mus musculus [6] = assay: Anorectic activity in overnight fasted ICR mouse assessed as reduction in cumulative food intake at 1000 nmol/kg, ip measured at 2 hrs post dose; format: functional, organism-based
How it was run: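 Male ICR mice, 9 weeks old, […], then given a single i.p. dose of 1000 nmol/kg in 0.9% saline; saline-injected controls. Mice were returned to home cages with preweighed food, which was reweighed at 0.5, 1, 2, 4, 8 and 24 h. Readout is cumulative food intake, n=6-8 per group.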

Mus musculus [7] = assay: Antiobesity activity in diet-induced obese C57Bl/6 mouse model assessed as plasma triglyceride level at 3.48 mg/kg, ip administered every other day for 30 days (reference value: 0.84 +/- […]); format: functional, organism-based
Mus musculus [8] = assay: Antiobesity activity in diet-induced obese C57Bl/6 mouse model assessed as plasma cholesterol level at 3.48 mg/kg, ip administered every other day for 30 days (reference value: 4.33 +/- […]); format: functional, organism-based
Mus musculus [9] = assay: Antiobesity activity in diet-induced obese C57Bl/6 mouse model assessed as plasma insulin level at 3.48 mg/kg, ip administered every other day for 30 days by ELISA (reference value: 13.33 +/- […]); format: functional, organism-based

Row | Molecule | Activity (Mus musculus [1]) | Activity (Mus musculus [2]) | EC50 (Glucagon receptor) | Activity (Mus musculus [3]) | Activity (Mus musculus [4]) | Activity (Mus musculus [5]) | Activity (Mus musculus [6]) | Activity (Mus musculus [7]) | Activity (Mus musculus [8]) | Activity (Mus musculus [9])
1 | CC[C@H](C)[C@H](NC(=O)[C@H](Cc1ccccc1)NC(=O)[C@H](CCC(=O)O)NC(=O)[C@H](CCCCN)NC(=O)[C@H](C)NC(=O)[C@H](C)NC(=O)[C@H](CCC(N)=O)NC(=O)CNC(=O)[C@H](CCC(=O)O)NC(=O)[C@H](CC(C)C)NC(=O)[C@H](Cc1ccc(O)cc1)NC(=O)[C@H](CO)NC(=O)[C@H](CO)NC(=O)[C@@H](NC(=O)[C@H](CC(=O)O)NC(=O)[C@H](CO)NC(=O)[C@@H](NC(=O)[C@H](Cc1ccccc1)NC(=O)[C@@H](NC(=O)CNC(=O)[C@H](CCC(=O)O)NC(=O)[C@H](C)NC(=O)[C@@H](N)Cc1c[nH]cn1)[C@@H](C)O)[C@@H](C)O)C(C)C)C(=O)N[C@@H](C)C(=O)N[C@@H](Cc1c[nH]c2ccccc12)C(=O)N[C@@H](CC(C)C)C(=O)N[C@H](C(=O)N[C@@H](CCCCN)C(=O)NCC(=O)N[C@@H](CCCN=C(N)N)C(=O)NCC(=O)O)C(C)C | inactive | Active | Not Active |  |  |  |  |  |  | 
2 | GLUCAGON | inactive |  |  | Active | 1.79 ng/mL | 12.2 µg/mL | inactive | 1.19 mmol/L | 5.08 mmol/L | 8.41 ng/mL
